Inconclusive results are not listed.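 How the source made its calls, unless noted: active means viability increase at or above a cutoff of the median across tested compounds plus 3 SD (cut at about 8.5% in these data, passing the limit was not always enough); inconclusive means some gains above the cutoff, reason not given; inactive means the rest.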
What was measured:
[1] = OD615 S. cerevisiae growth inhibition, permissive medium, pilot counter-assay, permissive growth control for S. cerevisiae lifespan shortening project (AID 705;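 active means growth inhibition above 25% in both replicates, a cutoff set 3 SD above the mean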); conditions: OD615, 24 h, at 10 µM, hits give high values
In short: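 assay system = Saccharomyces cerevisiae strain carrying genetically modified DeaD replicative-lifespan system | medium = SC raffinose/galactose permissive medium | dosing = 10 µM single dose, 0.25% DMSO | schedule = 24 h compound exposure at 30 °C after 4 h pre-growth | measured by = OD at 615 nm | read-out basis = growth inhibition from lowered OD615 after 24 h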

[2] = Restrictive medium S. cerevisiae growth inhibition, OD615, pilot screen of yeast lifespan reduction project, restrictive growth control (AID 706;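 active means growth inhibition above a set limit, 3 SD over mean compound inhibition, in both replicates, cut at about 43% in these data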;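 further: modified DeaD lifespan yeast strain shifted to restrictive glucose medium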); conditions: OD615, 48 h, at 10 µM, hits give high values
In short: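 Buffer or medium: CSMM-D glucose medium. Material: genetically modified Saccharomyces cerevisiae, DeaD replicative lifespan assay strain. Times: 48 h compound exposure at 30 °C. Measured by: optical density at 615 nm.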

[3] = viability gain of MRP-1-high H69AR cells under doxorubicin, pilot screen, MRP-1 activator project, CellTiter-Glo, duplicate (AID 807); conditions: H69AR viability with doxorubicin, CellTiter-Glo luminescence; at 10 µM; hits give high values;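 further: compound pretreatment 18-22 h then 72 h combined with doxorubicin; 0% = doxorubicin alone and 100% = vehicle without doxorubicin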
[4] = growth suppression of beta-catenin knockout HCT116, pilot screen, human colon tumor cells (AID 823;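 active means cell viability at or below a set limit in both duplicate runs, the limit being the all-compound median minus 4 SD, cut at about 23% in these data, passing the limit was not always enough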;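 further: 0% = wells killed by 20 µM Hyamine and 100% = untreated DMSO cell wells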); conditions: CellTiter-Glo, 60 h, at 10 µM, hits give low values
[5] = growth suppression of PTEN-deleted HCT116, pilot screen, cell-based, HCT116 clonal line, CellTiter-Glo (AID 824;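 active means viability at or below 27.92% in each of two runs, the all-compound median minus 4 SD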;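 further: 0% = 20 µM Hyamine control and 100% = vehicle cell control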); conditions: 60 h, at 10 µM, hits give low values
[6] = inhibitors of the yeast RAM network, pilot screen, dse1pr::URA3 reporter, 5-FOA selection (AID 869;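 active means inhibition over a set limit, the all-compound mean plus 3 SD, in both replicate runs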;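 further: 0% = DMSO wells with no growth and 100% = 10 µM 1-NA-PP1 with full growth; RAM network block rescues cells from 5-FOA so hits raise OD615 growth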); conditions: S. cerevisiae dse1pr::URA3 5-FOA growth, OD615, 2 d; at 10 µM; hits give high values; strain carries analog-sensitive mutant Cbk1 kinase
[7] = RAM signaling pathway blockade in yeast – S. cerevisiae, Pdr1DBD-CYC8 efflux-inhibited sensitized strain, primary screen (AID 1298;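 active means RAM network inhibition above 8.4% in each of two replicates, 3 SD over the compound average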;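 further: 0% = DMSO untreated cells without growth and 100% = 10 µM 1-NA-PP1 full growth; higher means more yeast growth rescued from 5-FOA killing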); conditions: S. cerevisiae cbk1-as DSE1-URA3 strain, 5-FOA growth OD615, 2 d; at 50 µM; hits give high values

CCOc1ccc(C2CC(c3cccc(C)c3)n3nc(N)nc3N2)cc1 (stereo not given)
inactive: growth inhibition [1] 2.79% | growth inhibition [2] 11.8% | viability increase [3] -0.49% | viability [4] 91.7% | viability [5] 83.2% | inhibition [6] 1.02% | RAM network inhibition [7] 2.03%

CCOC(=O)Cn1c(=O)oc2cc(S(=O)(=O)NCc3cccs3)ccc21
inactive: growth inhibition [1] -3.16% | growth inhibition [2] 1.21% | viability increase [3] -1.22% | viability [4] 90.6% | viability [5] 86.9% | inhibition [6] 0.73% | RAM network inhibition [7] 0.2%

CCn1cc(CNC(=O)c2cc(Cl)ccc2OC)c(C)n1
inactive: growth inhibition [1] -4.3% | growth inhibition [2] -0.555% | viability increase [3] -0.95% | viability [4] 91% | viability [5] 92.2% | inhibition [6] -0.445% | RAM network inhibition [7] 3.38%

O=C1OCc2cc(NC(=O)C3COc4ccccc4O3)ccc21 (stereo not given)
inactive: growth inhibition [1] -17.8% | growth inhibition [2] 10.7% | viability increase [3] -0.17% | viability [4] 103% | viability [5] 93.3% | inhibition [6] 1.29% | RAM network inhibition [7] 10.9%

COc1cc(NC(=O)C2CCCN2S(=O)(=O)c2ccc3c(c2)CCC(=O)N3)cc(OC)c1 (stereo not given)
inactive: growth inhibition [1] -15.3% | growth inhibition [2] -5.1% | viability increase [3] -1.09% | viability [4] 97.7% | viability [5] 105% | inhibition [6] 1.09% | RAM network inhibition [7] 1.33%

C=CCSC1=C(C#N)C(c2ccc(C(C)C)cc2)CC(=O)N1 (stereo not given)
inactive: growth inhibition [1] -11.6% | growth inhibition [2] 8.41% | viability increase [3] -1.41% | viability [4] 92.2% | viability [5] 96.3% | inhibition [6] 0.04% | RAM network inhibition [7] 5.66%

CCOc1ccc(NC(=O)C2C3C=CC4(CN(C(C(=O)OC)C(C)C)C(=O)C24)O3)cc1 (stereo not given)
inactive: growth inhibition [1] -9.79% | growth inhibition [2] 5.85% | viability increase [3] -1.43% | viability [4] 108% | viability [5] 102% | inhibition [6] 1.31% | RAM network inhibition [7] 6.37%

C=CCN(C1CCCCC1)S(=O)(=O)c1ccc2c(c1)oc(=O)n2C
inactive: growth inhibition [1] -16.7% | growth inhibition [2] -11.6% | viability increase [3] -4.14% | viability [4] 86.5% | viability [5] 80.4% | inhibition [6] 2.28% | RAM network inhibition [7] 6%

COC(=O)C1C2C=CC3(CN(c4cccc(Cl)c4)C(=O)C13)O2 (stereo not given)
inactive: growth inhibition [1] -11.2% | growth inhibition [2] -8.25% | viability increase [3] -1.38% | viability [4] 107% | viability [5] 99.5% | inhibition [6] 1.06% | RAM network inhibition [7] 5.74%

CCC(C)NC(=O)CS(=O)Cc1nc(-c2cccc(C)c2)oc1C (stereo not given)
inactive: growth inhibition [1] -12.9% | growth inhibition [2] -5.66% | viability increase [3] -1.72% | viability [4] 99.4% | viability [5] 88.2% | inhibition [6] 1.52% | RAM network inhibition [7] 4.65%

CCOCCCNC(=O)C(c1ccc(C)cc1)N(Cc1ccc2c(c1)OCO2)C(=O)CNC(C)=O (stereo not given)
inactive: growth inhibition [1] -8.64% | growth inhibition [2] 0.77% | viability increase [3] 0.84% | viability [4] 100% | viability [5] 102% | inhibition [6] 0.88% | RAM network inhibition [7] 2.3%

Cc1noc(C)c1S(=O)(=O)N(CC(=O)N1CCc2ccccc21)c1ccc(C(C)C)cc1
inactive: growth inhibition [1] -4.56% | growth inhibition [2] -7.38% | viability increase [3] -5.04% | viability [4] 86.7% | viability [5] 82.5% | inhibition [6] 1.3% | RAM network inhibition [7] 5.36%

Cc1cc(NC(=O)CSc2c3c(nc4ccccc24)CCC3)no1
inactive: growth inhibition [1] -4.17% | growth inhibition [2] 5.52% | viability increase [3] -6.01% | viability [4] 78.1% | viability [5] 74.6% | inhibition [6] 2.21% | RAM network inhibition [7] 2.01%

COc1cc(Cl)c(S(=O)(=O)NCc2cccnc2)cc1Cl
inactive: growth inhibition [1] -9.13% | growth inhibition [2] -9.08% | viability increase [3] 0.38% | viability [4] 99.5% | viability [5] 97.3% | inhibition [6] 0.745% | RAM network inhibition [7] 4.73%

CN1CCN(C(=O)c2ccccc2NC(=O)Cc2ccccc2)CC1
inactive: growth inhibition [1] -12.3% | growth inhibition [2] 1.69% | viability increase [3] -1.06% | viability [4] 98.4% | viability [5] 103% | inhibition [6] 1.83% | RAM network inhibition [7] 1.81%

Source: PubChem BioAssay
